Calls of active or inactive are those of the source. The calls are words filed in the database; no cut-off is given here.
Columns and labels:
[1] = biological target: T1, Estrogen receptor (Ovis aries) (UniProt P49885+Q9TU15); experiment: (§1) Irreversible inhibition of [3H]estradiol binding to lamb uterine estrogen receptor; format: protein assay
Summary of the method: (§2)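 Lamb uterine cytosol (4 mg protein/mL, immature lamb uteri, 20 mM Tris-HCl) adjusted to pH 8.5 with NaOH, preincubated 4 h at 0 °C with 10 nM–10 µM compound or no steroid. Charcoal treatment for 30 min at 0 °C, then centrifugation. […] Specific binding is expressed as % of unexposed cytosol. IC50 is the concentration giving 50% irreversible inhibition; duplicates in two experiments.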

[2] = biological target: T1, Estrogen receptor (Ovis aries); experiment: In vitro agonist/antagonist activity in estrogen regulated transcriptional activation assay; format: functional; details: filed as partial agonist
Estrogen receptor = Estrogen receptor (Ovis aries, UniProt P49885+Q9TU15); experiment: as §1; format: protein assay; summary of the method: as §2
[3] = biological target: T1, Estrogen receptor (Ovis aries)
[4] = biological target: T1, Estrogen receptor (Ovis aries); experiment: Relative efficiency(RE) in irreversible inhibition of lamb uterine estrogen receptor relative to iodoacetamide 23
[5] = biological target: T1, Estrogen receptor (Ovis aries); experiment: In vitro antagonist activity in estrogen regulated transcriptional activation assay; format: functional; details: filed as antagonist
[6] = biological target: T1, Estrogen receptor (Ovis aries); experiment: In vitro agonist activity in estrogen regulated transcriptional activation assay; format: functional; details: filed as agonist

| Covalent binding [1] | Hormonal activity [2] | IC50 (Estrogen receptor) [nM] | RAC app [3] | RE [4] | Hormonal activity [5] | Hormonal activity [6] | SMILES |
| --- | --- | --- | --- | --- | --- | --- | --- |
| Active | Partial agonist | 18 | 0.0084 | 1 | – | – | C[C@]12CC[C@@H]3c4ccc(O)cc4CC[C@H]3[C@@H]1CC[C@@]2(O)CCCNC(=O)CI |
| Active | Partial agonist | 1600 | 0.017 | 0.011 | – | – | C[C@]12CC[C@@H]3c4ccc(O)cc4CC[C@H]3[C@@H]1CC[C@@]2(O)CCNC(=O)CBr |
| Active | Partial agonist | 53 | 0.019 | 0.34 | – | – | C[C@]12CC[C@@H]3c4ccc(O)cc4CC[C@H]3[C@@H]1CC[C@@]2(O)CCCNC(=O)CBr |
| inactive | Partial agonist | – | 0.0084 | – | – | – | CC(=O)NCCC[C@]1(O)CC[C@H]2[C@@H]3CCc4cc(O)ccc4[C@H]3CC[C@@]21C |
| Active | – | 9700 | 0.0076 | 0.0019 | Antagonist | – | C[C@]12CC[C@@H]3c4ccc(O)cc4CCC3[C@@H]1CC[C@@]2(O)CNC(=O)CBr (single isomer, unassigned) |
| inactive | – | – | 0.15 | – | – | Agonist | C[C@]12CC[C@@H]3c4ccc(O)cc4CC[C@H]3[C@@H]1CC[C@@]2(O)CCOS(C)(=O)=O |
